According to ChEMBL document CHEMBL1123247, “Nucleoside conjugates. 7. Synthesis and antitumor activity of 1-beta-D-arabinofuranosylcytosine conjugates of ether lipids” (J Med Chem, 1986):
Several values for one entry are separate records, joined by “and”; a condition that tells them apart may be missing. Identical values can stand only once.

Assays:
HL-60 = experiment: Compound was tested for the inhibition of human HL60 Leukemia; assay type: functional, cell-based
Outline: (§1)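 Human leukemia and solid tumor cells in culture were exposed to compound for 48 h. Viability was scored by trypan blue dye exclusion. IC50 (50% inhibition) was estimated from response curves of three separate experiments.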

NSCLC = experiment: Compound was tested for the inhibition of non- small cell lung cancer; assay type: functional, cell-based; conditions: Homo sapiens; outline: as §1
CML/BC = experiment: Compound was tested for the inhibition of CML/BC(chronic myeloid leukemia, blast crisis); assay type: functional, cell-based; conditions: Homo sapiens; outline: as §1
[1] = system: Small cell lung cancer cell line; experiment: Compound was tested for the inhibition of small cell lung cancer; assay type: functional, cell-based; conditions: Homo sapiens; outline: as §1
Glioblastoma cell line = experiment: Compound was tested for the inhibition of glioblastoma; assay type: functional, cell-based; conditions: Homo sapiens; outline: as §1
AMML = experiment: Compound was tested for the inhibition of AMML (acute myelomonocytic leukemia); assay type: functional, cell-based; conditions: Homo sapiens; outline: as §1
L1210 [2] = experiment: Antitumor activity was determined against the ip implanted L1210 leukemia in mice by percent increase in life span at 128 and 262 mg/kg (treatment of 1qd schedule) dosage; assay type: functional, Mus musculus; conditions: route intraperitoneal
Outline: (§2)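 DBA/2J mice in groups of 6 (wt 23-28 g) were inoculated ip with 1×10^6 L1210 cells on day 0. Dosing was ip from 24 h, in 0.9% NaCl with 0.5% Tween-80 (conjugates sonicated), across a range of doses. Mice were observed daily until death or 45 days. Median T/C was computed from survivors per NCI protocols, and ILS = (T/C − 1)×100.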

L1210 [3] = experiment: Antitumor activity was determined against the ip implanted L1210 leukemia in mice by percent median survival rate (treated/control) at 32 and 66 mg/kg (treatment of 1-5qd schedule) dosage; Range is 11.0/8.0; assay type: functional, Mus musculus; conditions: route intraperitoneal
Outline: (§3)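 DBA/2J mice, 23-28 g, in groups of 6, were inoculated ip with 1×10^6 L1210 cells on day 0. Dosing was ip starting 24 h later on the stated daily schedules. Conjugates were given as sonicated solutions and reference prodrugs as suspensions in 0.9% NaCl with 0.5% Tween-80. Mice were observed daily until death or 45 days. Median survival T/C was calculated from survivors per NCI protocols.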

L1210 [4] = experiment: Antitumor activity was determined against the ip implanted L1210 leukemia in mice by range in survival days at 128 and 262 mg/kg (treatment of 1qd schedule) dosage; Range is 7-8; assay type: functional, Mus musculus; conditions: route intraperitoneal; outline: as §3
L1210 [5] = experiment: Antitumor activity was determined against the ip implanted L1210 leukemia in mice by median survival time at 128 and 262 mg/kg (treatment of 1qd schedule) dosage; 8.0/8.0; conditions: route intraperitoneal
L1210 [6] = experiment: Antitumor activity was determined against the ip implanted L1210 leukemia in mice by change in […] at 32 and 66 mg/kg (treatment of 1-5qd schedule) dosage; assay type: functional, Mus musculus; conditions: route intraperitoneal
Outline: (§4)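 DBA/2J mice, 6 per group (wt 23-28 g), inoculated ip with 1×10^6 L1210 cells on day 0. Treatment was given ip in 0.9% NaCl with 0.5% Tween-80, starting 24 h later. Weight change was taken on day 8. Mice were observed daily until death or 45 days. Median survival T/C and %ILS = (T/C − 1) × 100 came from survivors per NCI protocols, and 45-day survivors were counted.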

L1210 [7] = experiment: Antitumor activity was determined against the ip implanted L1210 leukemia in mice by range in survival days at 32 and 66 mg/kg (treatment of 1-5qd schedule) dosage; Range is 10-12; assay type: functional, Mus musculus; conditions: route intraperitoneal; outline: as §3
L1210 [8] = experiment: Antitumor activity was determined against the ip implanted L1210 leukemia in mice by percent increase in life span at 32 and 66 mg/kg (treatment of 1-5qd schedule) dosage; assay type: functional, Mus musculus; conditions: route intraperitoneal; outline: as §2
L1210 [9] = experiment: Antitumor activity was determined against the ip implanted L1210 leukemia in mice by 45-day survivors in mice at 32 and 66 mg/kg (treatment of 1-5qd schedule) dosage; assay type: functional, Mus musculus; conditions: route intraperitoneal; outline: as §2
L1210 [10] = experiment: Antitumor activity was determined against the ip implanted L1210 leukemia in mice by change in […] at 128 and 262 mg/kg (treatment of 1qd schedule) dosage; assay type: functional, Mus musculus; conditions: route intraperitoneal; outline: as §4
L1210 [11] = experiment: Antitumor activity against the ip implanted L1210 leukemia in mice expressed as optimal dose (1-5qd treatment schedule) required to produce greatest increase in life span was determined; assay type: functional, Mus musculus
Outline: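 DBA/2J mice, groups of 6 (23-28 g), were inoculated ip with 1 × 10^6 L1210 cells on day 0. Dosing was ip from 24 h, in 0.9% NaCl with 0.5% Tween-80 (sonicated solution or suspension). Mice were observed daily until death or day 45. Median survival T/C followed NCI protocols, and ILS = (T/C − 1) × 100. Active range means doses giving ILS ≥25%; optimal dose means greatest ILS.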

L1210 [12] = experiment: Antitumor activity was determined against the ip implanted L1210 leukemia in mice by 45-day survivors in mice at 128 and 262 mg/kg (treatment of 1qd schedule) dosage; assay type: functional, Mus musculus; conditions: route intraperitoneal; outline: as §2

`CCCCCCCCCCCCCCCCCCOCC(COP(=O)([O-])OCC[N+](C)(C)C)OC.Nc1ccn([C@@H]2O[C@H](CO)[C@@H](O)[C@@H]2O)c(=O)n1` (configuration not stated) gave an IC50 (HL-60) of 0.26 µM, an IC50 (NSCLC) of 34 µM and an IC50 (CML/BC) of 0.25 µM. The IC50 [1] was 38 µM, the IC50 (Glioblastoma cell line) was 27 µM and the IC50 (AMML) was 1.35 µM.
In the case of `CCCCCCCCCCCCCCCCCCOCC(COP(=O)(O)O)OC(=O)CCCCCCCCCCCCCCC.Nc1ccn([C@@H]2O[C@H](COP(=O)(O)O)[C@@H](O)[C@@H]2O)c(=O)n1` (racemic), the ILS (L1210 [2]) is reported as 0, the median survival time (L1210 [3]) is reported as 11 days and the Range (L1210 [4]) is reported as 7. For the same molecule, the median survival time (L1210 [5]) was 8 days, the Weight change (L1210 [6]) was 3.5 g mouse-1 and the Range (L1210 [7]) was 10. It also gave an ILS (L1210 [8]) of 38, a Survivors (L1210 [9]) of 0 and a Weight change (L1210 [10]) of 3.2 g mouse-1. For the same molecule, the Optimal dose (L1210 [11]) was 32 mg and 66 mg and the Survivors (L1210 [12]) was 0.
